# Assay results collected from several papers.
# Each line is one published result; the experiments were not run side by side.
# Target: Protein kinase C epsilon type (PRKCE, Homo sapiens, UniProt Q02156)
# Sequence (Q02156 1-737, as in one of the studies): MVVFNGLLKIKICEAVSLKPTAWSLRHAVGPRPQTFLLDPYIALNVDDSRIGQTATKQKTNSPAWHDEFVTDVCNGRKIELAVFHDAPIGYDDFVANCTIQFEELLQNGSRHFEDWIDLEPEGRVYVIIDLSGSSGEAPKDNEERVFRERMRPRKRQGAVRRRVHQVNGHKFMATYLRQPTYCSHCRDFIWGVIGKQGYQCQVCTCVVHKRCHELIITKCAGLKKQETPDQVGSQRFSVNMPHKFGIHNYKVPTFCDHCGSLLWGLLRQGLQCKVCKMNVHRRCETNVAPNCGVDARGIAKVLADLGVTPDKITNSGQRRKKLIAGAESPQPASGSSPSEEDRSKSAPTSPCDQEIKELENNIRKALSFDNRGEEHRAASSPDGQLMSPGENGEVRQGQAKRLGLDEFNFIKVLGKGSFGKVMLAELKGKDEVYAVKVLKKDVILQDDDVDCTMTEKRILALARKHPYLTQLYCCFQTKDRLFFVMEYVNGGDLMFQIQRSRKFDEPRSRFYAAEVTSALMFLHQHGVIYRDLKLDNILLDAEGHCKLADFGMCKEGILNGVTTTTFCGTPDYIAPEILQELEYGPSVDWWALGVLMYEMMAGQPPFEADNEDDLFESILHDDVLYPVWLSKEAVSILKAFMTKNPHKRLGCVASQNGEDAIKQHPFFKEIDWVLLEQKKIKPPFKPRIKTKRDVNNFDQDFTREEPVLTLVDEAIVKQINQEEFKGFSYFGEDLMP
Structure (SMILES),assay,setting,endpoint,value
C1=C/COCc2cc(ccc2OCCN2CCCC2)Nc2nccc(n2)-c2cccc(c2)COC/1,binding,0.1 µM,remaining binding,68%
N#Cc1ccc(NC(=O)Nc2ccccc2)cc1,"cell-free assay, competition with immobilised ligand",25 µM,remaining binding,100%
CC#CC(=O)N1CCC[C@H]1c1nc(-c2ccc(C(=O)Nc3ccccn3)cc2)c2c(N)nccn12,"enzyme activity, inhibitor",1 µM,inhibition,0%
COc1ccc2oc(-c3ccc4nc(N)oc4c3)c/c(=N\c3ccccc3NC(=O)CCN)c2c1,binding,1 µM,remaining binding,106%
CCCCC(=O)Nc1ccc(-c2ccc3ncn(CCC)c(=O)c3c2)cn1,"binding, competition with immobilised ligand",0.5 µM,remaining binding,83%
Cc1ccc(NC(=O)c2ccnc(C(F)(F)F)c2)cc1-c1cc(OCCO)nc(N2CCOCC2)c1,binding,1 µM,remaining binding,75%
C#Cc1cnc(Nc2ccnc(CO)c2)nc1Nc1ccccc1S(C)(=O)=NC#N (stereo not drawn),cell-free assay,1 µM,remaining signal,62%
C[C@H]1CC[C@H](n2c3cnccc3c3cnc(Nc4ccc5c(n4)CCN(C(=O)CO)C5)nc32)CC1,cell-free assay,1 µM,remaining signal,100%
CO[C@@H]1[C@H](N(C)C(=O)c2ccccc2)C[C@H]2O[C@]1(C)n1c3ccccc3c3c4c(c5c6ccccc6n2c5c31)C(=O)NC4,"enzyme activity, inhibitor",1 µM,inhibition,92%
